Each molecule was assayed against Trypanothione reductase (Trypanosoma cruzi, UniProt P28593) (assay: Inhibitory activity against Trypanosoma cruzi trypanothione disulfide reductase, assay in presence of 57 uM T(S)2.).
Trypanothione reductase, sequence (P28593 whole entry): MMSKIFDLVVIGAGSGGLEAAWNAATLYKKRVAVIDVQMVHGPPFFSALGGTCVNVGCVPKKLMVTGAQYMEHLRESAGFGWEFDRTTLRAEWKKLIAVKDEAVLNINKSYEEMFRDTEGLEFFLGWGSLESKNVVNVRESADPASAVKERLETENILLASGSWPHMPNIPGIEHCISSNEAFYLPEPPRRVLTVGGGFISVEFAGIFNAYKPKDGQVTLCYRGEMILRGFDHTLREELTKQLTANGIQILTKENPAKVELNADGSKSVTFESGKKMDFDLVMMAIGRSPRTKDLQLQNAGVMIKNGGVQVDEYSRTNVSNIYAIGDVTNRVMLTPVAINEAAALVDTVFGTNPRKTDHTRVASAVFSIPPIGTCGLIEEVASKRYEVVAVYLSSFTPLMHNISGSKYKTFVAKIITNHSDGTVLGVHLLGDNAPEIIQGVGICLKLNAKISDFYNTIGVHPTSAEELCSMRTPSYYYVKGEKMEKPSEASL
Method in brief: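 Assay contained 250 µM NADPH, 57 µM T(S)₂, inhibitor at 0.3–50 µM and 1% DMSO final. Started with enzyme; NADPH loss followed at 340 nm. IC50 in duplicate.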
Work on `Cc1c(N=CCCNCCCCNCCCN)c(O)c2c(O)cccc2c1O` yielded an IC50 of 28 µM.
`Cc1c(N=CCCCN)c(O)c2ccccc2c1O` [2-(4-Amino-butylamino)-3-methyl-[1,4]naphthoquinone] showed an IC50 of over 57 µM.
With `Cc1c(N=CCCN2CCN(C)CC2)c(O)c2ccccc2c1O` [2-Methyl-3-[3-(4-methyl-piperazin-1-yl)-propylamino]-[1,4]naphthoquinone] the IC50 was over 57 µM.
`Cc1c(N=CCCC=Nc2c(C)c(O)c3ccccc3c2O)c(O)c2ccccc2c1O` [2-methyl-3-[4-(3-methyl-1,4-dioxo-1,4-dihydro-2-naphthalenylamino)butylamino]-1,4-dihydro-1,4-naphthalenedione] gave an IC50 of over 57 µM.
`Cc1c(N=CCCNCCCCNCCCN)c(O)c2ccccc2c1O` [2-{3-[4-(3-Amino-propylamino)-butylamino]-propylamino}-3-methyl-[1,4]naphthoquinone] gave an IC50 of 28 µM.
`Cc1c(N=CCCCN)c(O)c2c(O)cccc2c1O` [3-(4-Amino-butylamino)-5-hydroxy-2-methyl-[1,4]naphthoquinone] showed an IC50 of over 57 µM.
`Cc1c(C=CC(=O)NCCCCNCCCNC(=O)C=Cc2c(C)c(O)c3cccc(O)c3c2O)c(O)c2c(O)cccc2c1O` [3-(8-Hydroxy-3-methyl-1,4-dioxo-1,4-dihydro-naphthalen-2-yl)-N-(4-{3-[3-(8-hydroxy-3-methyl-1,4-dioxo-1,4-dihydro-naphthalen-2-yl)-propionylamino]-propylamino}-butyl)-propionamide] was tested, and the IC50 was 2.9 µM.
Work on `Cc1c(C=CC(=O)O)c(O)c2c(O)cccc2c1O` [3-(8-Hydroxy-3-methyl-1,4-dioxo-1,4-dihydro-naphthalen-2-yl)-propionic acid] yielded an IC50 of over 50 µM.
In the case of `CN1CCN(CCCNC(=O)C=Cc2c(CCC(=O)NCCCN3CCN(C)CC3)c(O)c3cccc(O)c3c2O)CC1` [3-(8-Hydroxy-3-{2-[3-(4-methyl-piperazin-1-yl)-propylcarbamoyl]-ethyl}-1,4-dioxo-1,4-dihydro-naphthalen-2-yl)-N-[3-(4-methyl-piperazin-1-yl)-propyl]-propionamide], the IC50 is reported as over 50 µM.
`Cc1c(C=CCC(=O)NCCCNCCCNC(=O)CC=Cc2c(C)c(O)c3ccccc3c2O)c(O)c2ccccc2c1O` [4-(3-Methyl-1,4-dioxo-1,4-dihydro-naphthalen-2-yl)-N-(3-{3-[4-(3-methyl-1,4-dioxo-1,4-dihydro-naphthalen-2-yl)-butyrylamino]-propylamino}-propyl)-butyramide] gave an IC50 of 11 µM.
With `CN1CCN(CCCNC(=O)CC=Cc2c(CCCC(=O)NCCCN3CCN(C)CC3)c(O)c3cccc(O)c3c2O)CC1` [4-(5-Hydroxy-3-{3-[3-(4-methyl-piperazin-1-yl)-propylcarbamoyl]-propyl}-1,4-dioxo-1,4-dihydro-naphthalen-2-yl)-N-[3-(4-methyl-piperazin-1-yl)-propyl]-butyramide] the IC50 was 11 µM.
`Cc1c(C=CCC(=O)NCCCN2CCN(CCCNC(=O)CC=Cc3c(C)c(O)c4cccc(O)c4c3O)CC2)c(O)c2c(O)cccc2c1O` [4-(8-Hydroxy-3-methyl-1,4-dioxo-1,4-dihydro-naphthalen-2-yl)-N-[3-(4-{3-[4-(8-hydroxy-3-methyl-1,4-dioxo-1,4-dihydro-naphthalen-2-yl)-butyrylamino]-propyl}-piperazin-1-yl)-propyl]-butyramide] gave an IC50 of 2.3 µM.
Molecule `Cc1c(C=CCC(=O)O)c(O)c2c(O)cccc2c1O` [4-(8-Hydroxy-3-methyl-1,4-dioxo-1,4-dihydro-naphthalen-2-yl)-butyric acid] has an IC50 of over 50 µM.
`Cc1c(N=CCCN2CCN(C)CC2)c(O)c2c(O)cccc2c1O` [5-Hydroxy-2-methyl-3-[3-(4-methyl-piperazin-1-yl)-propylamino]-[1,4]naphthoquinone] showed an IC50 of over 57 µM.
For `O=C(O)CCCC=Cc1c(CCCCCC(=O)O)c(O)c2ccccc2c1O` [6-[3-(5-Carboxy-pentyl)-1,4-dioxo-1,4-dihydro-naphthalen-2-yl]-hexanoic acid], the IC50 was over 50 µM.
`Cc1c(CC=NC(=O)OC(C)(C)C)c(O)c2ccccc2c1O` [[2-(3-Methyl-1,4-dioxo-1,4-dihydro-naphthalen-2-yl)-ethyl]-carbamic acid tert-butyl ester] was tested, and the IC50 was over 50 µM.
In the case of `Cc1c(CC=NC(=O)OC(C)(C)C)c(O)c2c(O)cccc2c1O` [[2-(8-Hydroxy-3-methyl-1,4-dioxo-1,4-dihydro-naphthalen-2-yl)-ethyl]-carbamic acid tert-butyl ester], the IC50 is reported as over 25 µM.
`Cc1c(C=CCNC(=O)OC(C)(C)C)c(O)c2c(O)cccc2c1O` [[3-(8-Hydroxy-3-methyl-1,4-dioxo-1,4-dihydro-naphthalen-2-yl)-propyl]-carbamic acid tert-butyl ester] showed an IC50 of over 25 µM.
